Results as given in ChEMBL document CHEMBL2385015, “Alkaloids and polyketides from Penicillium citrinum, an endophyte isolated from the Moroccan plant Ceratonia siliqua” (J Nat Prod, 2013).
The source made the active and inactive calls. No cut-off for these calls is given here.

Key:
Escherichia coli = test: Antibacterial activity against Escherichia coli ATCC 25922 at 64 ug/mL by broth microdilution method; format: functional, organism-based
Streptococcus pneumoniae = test: Antibacterial activity against Streptococcus pneumoniae ATCC 49619 at 64 ug/mL by broth microdilution method; format: functional, organism-based
Staphylococcus aureus = test: Antibacterial activity against Staphylococcus aureus ATCC 29213 at 64 ug/mL by broth microdilution method; format: functional, organism-based
L5178Y = test: Cytotoxicity against mouse L5178Y cells by MTT assay; format: functional, cell-based
Outline: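 Growth of L5178Y mouse lymphoma cells measured by MTT (microculture tetrazolium) assay relative to untreated controls. Medium with 0.1% EGMME–DMSO served as negative control and the depsipeptide kahalalide F as positive control.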

## CC1=C[C@H](O)[C@H]2C[C@@H](CO)C[C@@H](C)[C@@H]2[C@H]1/C=C/C=C/C(=O)O
Escherichia coli
  Activity: inactive
Streptococcus pneumoniae
  Activity: inactive
Staphylococcus aureus
  Activity: inactive
L5178Y
  IC50: > 10 µM

## O=C1c2c([nH]c3ccccc3c2=O)C2CCCN12 (centres undefined)
Escherichia coli
  Activity: inactive
Streptococcus pneumoniae
  Activity: inactive
Staphylococcus aureus
  Activity: inactive
L5178Y
  IC50: > 10 µM

## C[C@@H]1C[C@@](C)(O)Cc2ccc(CO)c(/C=C/C=C/C(=O)O)c21
Escherichia coli
  Activity: inactive
Streptococcus pneumoniae
  Activity: inactive
Staphylococcus aureus
  Activity: inactive
L5178Y
  IC50: > 10 µM

## CC(=O)c1c(CC(=O)O)cc(O)c(C)c1O
Escherichia coli
  Activity: inactive
Streptococcus pneumoniae
  Activity: inactive
Staphylococcus aureus
  Activity: inactive
L5178Y
  IC50: > 10 µM

## COc1cc(O)c(C)c2c1[C@@H](c1ccc3n1C(=O)c1c-3[nH]c3ccccc3c1=O)O[C@@H](C)C2 [CITRIQUINOCHROMAN]
Escherichia coli
  Activity: inactive
Streptococcus pneumoniae
  Activity: inactive
Staphylococcus aureus
  Activity: inactive
L5178Y
  IC50: 6.1 µM

## COc1cc(O)c(C)c2cc(C)ncc12
Escherichia coli
  Activity: inactive
Streptococcus pneumoniae
  Activity: inactive
Staphylococcus aureus
  Activity: inactive
L5178Y
  IC50: > 10 µM
